Test results taken from PubChem BioAssay.

test: yeast TOR pathway reporter LAP4-GFP change – cell-based, cherry picks, flow cytometry, mother/daughter gates, confirmation (AID 2271);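 note: ratio of sample to DMSO plate mean so 100% equals DMSO level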; conditions: S. cerevisiae LAP4-GFP strain, 3 h, measured here: mother cell gate response, at 10 µM, stronger effect = higher value, 100 means same as DMSO control
Method in brief: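 System: GFP-fusion yeast strain | Input: Yeast cells seeded at OD600 of 0.2 | Technique: HT flow cytometry, GFP fluorescence channel | Read-out: % GFP response vs DMSO | Dosing: Single test-compound dose, 10 µM final | Controls: Positive rapamycin (400 ng/mL), negative DMSO | Times: 3 h treatment at 30 °C with rotation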

SMILES	GFP response relative to DMSO
CCCCCCNC(=O)c1c(O)c2cccc3c2n(c1=O)CCC3	95.1%
Cc1ccc(N2CCN(C(=O)c3ccccc3)CC2)c(C)c1	94%
COc1ccccc1-c1noc(CCC(=O)Nc2cccc(C)c2)n1	96.5%
O=C(NC(=S)NNC(=O)c1ccc(Cl)cc1Cl)c1cccnc1	98.2%
CN1C(=O)c2cccc3c(Cl)ccc(c23)C1=O	107%
Cc1nc2c(-c3ccc(F)cc3)c(C)nn2c(N2CCOCC2)c1C	97.5%
CCOc1cc(-c2nc3cc(C)ccn3c2NCC2CCCO2)ccc1O (centres undefined)	87.3%
CCOC(=O)CS(=O)(=O)c1nc(-c2ccccc2)cc(C(F)(F)F)n1	206%
C[n+]1ccc(/C=C/c2c[nH]c3ccc(F)cc23)cc1	115%
COc1cc(NC(=O)c2ccc(F)cc2)ccc1NC(=O)c1cc2ccccc2o1	96.2%
O=C(NCc1cccnc1)c1cnc2n(c1=O)CCS2	100%
O=C(Nc1cc(Sc2ccccn2)cc([N+](=O)[O-])c1)c1cccc(F)c1	102%
O=C1CC(SCCO)C(=O)N1c1ccc(Oc2ccccc2)cc1 (centres undefined)	104%
Cc1cc(NCCN2CCOCC2)n2ncc(-c3ccccc3)c2n1	107%
O=C(Nc1cccc(O)c1)c1ccccc1	95.1%
Cc1nn(C)c(C(=O)Sc2cccc(Cl)c2)c1[N+](=O)[O-]	130%
COc1ccc(N2C(=O)C(Cl)=C(Nc3ccccc3O)C2=O)cc1	103%
COc1ccc(Br)cc1/C=C/C(=O)c1ccc(NC(C)=O)cc1	92.3%
CC(=O)N(\C=C/C=C/C=C1\Sc2ccccc2C1=O)c1ccccc1	152%
